Measured values published in article PMC3117328 (Chemistry & biology, 2009).

Columns and labels:
[1] = system: Escherichia coli in vitro coupled transcription-translation (GFP synthesis); test: In vitro coupled transcription-translation; format: biochemical; details: 5 µM ThS, 5 µM NoS, 25 µM GE2270T (Figure 4)
Procedure, shortened: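 E. coli lysate-based coupled transcription-translation system expressing GFP, ribosomes ~2 µM, run with or without test compound. After reaction, samples are moved to microtiter plates. GFP fluorescence is imaged on a laser scanner with blue-laser excitation and quantified from the images, with inhibition taken against the no-antibiotic reaction.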

[2] = target: EF-G GTPase (70S ribosomes) (Escherichia coli, UniProt P0A7J7); test: EF-G GTPase Pi release assay with MDCC-labeled PBP; format: biochemical
EF-G GTPase (70S ribosomes), sequence (P0A7J7 2-142): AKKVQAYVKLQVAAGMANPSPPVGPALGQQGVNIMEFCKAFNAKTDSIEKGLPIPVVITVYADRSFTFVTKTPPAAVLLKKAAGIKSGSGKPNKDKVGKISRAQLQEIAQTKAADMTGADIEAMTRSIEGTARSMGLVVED

[3] = target: IF2 (70S initiation complex formation) (Escherichia coli, UniProt P0A7J7); test: IF2^Cy3 fluorescence change assay; format: biochemical; details: ThS, NoS at 1.5 µM (Figure 2A); precursors in dose response screen
IF2 (70S initiation complex formation), sequence (P0A7J7 2-142, one chain of several): as the sequence (P0A7J7 2-142) above

[4] = background statement, no reference given; cited from earlier work
[5] = target: EF-G GTPase (E. coli 70S ribosomes) (Escherichia coli, UniProt P0A7J7); format: biochemical; details: compound 1 µM; 30 nM 70S ribosomes, 20 µM GTP, 60 nM protein
EF-G GTPase (E. coli 70S ribosomes), sequence (P0A7J7 2-142): as above

Row | Compound | inhibition of GFP synthesis in the in vitro TT assay [1] | EC50 [2] [nM] | inhibition of the IF2^Cy3 fluorescence increase on 70SIC formation (in words) [3] | bioavailability [4] | inhibition of EF-G GTPase activity (Malachite Green) [5]
1 | C=C(NC(=O)c1csc(-c2nc3c(cc2O)-c2nc(cs2)C(=O)N[C@@H]([C@@H](C)O)C(=O)N/C(=C\C)c2nc(cs2)C(=O)N[C@H]2C[C@H](O)C(=O)OCc4cccc5[nH]c(c(C)c45)C(=O)SC[C@H](NC(=O)c4csc2n4)c2nc-3cs2)n1)C(N)=O [NoS, nosiheptide] | potent inhibitors | 40 | inhibited |  | 
2 | C=C(NC(=O)C(=C)NC(=O)c1csc(C2=N[C@@H]3c4csc(n4)[C@H]4NC(=O)c5csc(n5)[C@H]([C@](C)(O)[C@@H](C)O)NC(=O)[C@H]5CSC(=N5)/C(=C/C)NC(=O)[C@H]([C@@H](C)O)NC(=O)c5csc(n5)[C@]3(CC2)NC(=O)[C@H](C)NC(=O)C(=C)NC(=O)[C@H](C)NC(=O)[C@H]([C@@H](C)CC)N[C@@H]2C=Cc3c([C@H](C)O)cc(nc3[C@H]2O)C(=O)O[C@@H]4C)n1)C(N)=O [ThS, thiostrepton] | potent inhibitors |  | inhibited | poor | almost completely abolished
3 | C/C=C(\NC(=O)c1csc(-c2csc(-c3ccc4c(n3)-c3csc(n3)[C@H]([C@@H](C)O)NC(=O)c3csc(n3)[C@H](C(C)C)NC(=O)c3csc(n3)/C(=C/C)NC(=O)[C@H]([C@@H](C)O)NC(=O)c3csc-4n3)n2)n1)C(=O)NC[C@@H](C)O [MiC, micrococcin] |  | 110 |  |  | 
4 | GE2270T | potent inhibitors |  |  |  | 
